Measurements taken from ChEMBL document CHEMBL1125194, “Probing the bradykinin receptor: mapping the geometric topography using ethers of hydroxyproline in novel peptides” (J Med Chem, 1991).

Legend:
[1] = Binding affinity of compound was measured for bradykinin receptor in guinea pig ileum; format: tissue-based, Cavia porcellus
[2] = Antagonistic activity of compound was measured for bradykinin receptor in guinea pig ileum; format: functional, tissue-based; settings: Cavia porcellus, read-out: pA2 (converted)
Method in brief: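 Guinea pig ileal longitudinal muscle strips, which express only B2 receptors. Cumulative bradykinin dose-response curves were run without and with increasing antagonist concentrations (0.1-0.3 μM), and antagonism was expressed as pA2. Agonist activity was also checked at concentrations up to 10 μM.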

[3] = Antagonistic activity of compound was measured in SV-T2 cells; format: functional, cell-based; settings: Mus musculus, read-out: pA2 (converted)
Method in brief: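 SV-T2 fibroblasts, which express only B2 receptors. Antagonism of bradykinin-stimulated prostaglandin synthesis was measured and expressed as pA2. Agonist activity was also checked at concentrations up to 10 μM.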

SMILES	Ki [1] [nM]	Kb [2] [nM]	Kb [3] [nM]
CO[C@@H]1C[C@@H](C(=O)N2Cc3ccccc3CC2C(=O)N[C@@H](CCCN=C(N)N)C(=O)O)N(C(=O)[C@H](CO)NC(=O)[C@@H](NC(=O)CNC(=O)[C@@H]2C[C@H](O)CN2C(=O)[C@@H]2CCCN2C(=O)[C@H](CCCN=C(N)N)NC(=O)[C@H](N)CCCN=C(N)N)c2cccs2)C1 (stereo partly drawn)	2.12	186	3.98
CCCO[C@@H]1C[C@@H](C(=O)N2Cc3ccccc3C[C@H]2C(=O)N[C@@H](CCCN=C(N)N)C(=O)O)N(C(=O)[C@H](CO)NC(=O)[C@@H](NC(=O)CNC(=O)[C@@H]2C[C@H](O)CN2C(=O)[C@@H]2CCCN2C(=O)[C@H](CCCN=C(N)N)NC(=O)[C@H](N)CCCN=C(N)N)c2cccs2)C1	0.77	24.5	1.58
CCCO[C@@H]1C[C@@H](C(=O)N2C3CCCCC3C[C@H]2C(=O)N[C@@H](CCCN=C(N)N)C(=O)O)N(C(=O)[C@H](CO)NC(=O)[C@@H](NC(=O)CNC(=O)[C@@H]2C[C@H](O)CN2C(=O)[C@@H]2CCCN2C(=O)[C@H](CCCN=C(N)N)NC(=O)[C@H](N)CCCN=C(N)N)c2cccs2)C1 (stereo partly drawn)	0.16	2.88	0.251
CO[C@H]1C[C@@H](C(=O)N2Cc3ccccc3C[C@H]2C(=O)N[C@@H](CCCN=C(N)N)C(=O)O)N(C(=O)[C@H](CO)NC(=O)[C@@H](NC(=O)CNC(=O)[C@@H]2C[C@H](O)CN2C(=O)[C@@H]2CCCN2C(=O)[C@H](CCCN=C(N)N)NC(=O)[C@H](N)CCCN=C(N)N)c2cccs2)C1	102	8910	251
CCCO[C@H]1C[C@@H](C(=O)N2Cc3ccccc3C[C@H]2C(=O)N[C@@H](CCCN=C(N)N)C(=O)O)N(C(=O)[C@H](CO)NC(=O)[C@@H](NC(=O)CNC(=O)[C@@H]2C[C@H](O)CN2C(=O)[C@@H]2CCCN2C(=O)[C@H](CCCN=C(N)N)NC(=O)[C@H](N)CCCN=C(N)N)c2cccs2)C1	144	5750	158
NC(N)=NCCC[C@@H](N)C(=O)N[C@@H](CCCN=C(N)N)C(=O)N1CCC[C@H]1C(=O)N1C[C@H](O)C[C@H]1C(=O)NCC(=O)N[C@@H](Cc1ccccc1)C(=O)N[C@@H](CO)C(=O)N[C@H](Cc1ccccc1)C(=O)N[C@@H](Cc1ccccc1)C(=O)N[C@@H](CCCN=C(N)N)C(=O)O	57.9	1510	10
